# Source: ChEMBL document CHEMBL4602672, “Isolation, Identification, and Decomposition of Antibacterial Dialkylresorcinols from a Chinese Pseudomonas aurantiaca Strain” (2020)
# Calls of active or inactive are those of the source. The calls are words filed in the database; no cut-off is given here.
# Experiments:
# Streptococcus mutans [1] = assay: Antibacterial activity against Streptococcus mutans ATCC 25175 assessed as reduction in microbial growth after 24 hrs by agar well diffusion assay; type: functional; settings: ATCC 25175, 24 h
# Enterococcus hirae [2] = assay: Antibacterial activity against Enterococcus hirae ATCC 8043 assessed as reduction in microbial growth after 24 hrs by agar well diffusion assay; type: functional; settings: ATCC 8043, 24 h
# Bacillus subtilis [3] = assay: Antibacterial activity against Bacillus subtilis ATCC 6633 assessed as reduction in microbial growth after 24 hrs by agar well diffusion assay; type: functional; settings: ATCC 6633, 24 h
# Staphylococcus aureus [4] = assay: Antibacterial activity against Staphylococcus aureus ATCC 12600 assessed as reduction in microbial growth after 24 hrs by agar well diffusion assay; type: functional; settings: ATCC 12600, 24 h
# [5] = tested on: Staphylococcus epidermidis; assay: Antibacterial activity against Staphylococcus epidermidis ATCC 14990 assessed as reduction in microbial growth after 24 hrs by agar well diffusion assay; type: functional; settings: ATCC 14990, 24 h
# Enterococcus hirae [6] = assay: Antibacterial activity against Enterococcus hirae ATCC 8043 assessed as reduction in microbial growth at 0.06 to 133 ug/ml after 24 hrs by agar well diffusion assay; type: functional, organism-based
# Summary of the method: (§1)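 Modified literature MIC protocol against ATCC pathogens. Antibiotics served as positive control and sterile water with DMSO (<5%) as negative control. For the related well-diffusion work, test samples were dissolved in sterile water with DMSO (<5%). MIC given in μg/mL.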
# [7] = tested on: Staphylococcus epidermidis; assay: Antibacterial activity against Staphylococcus epidermidis ATCC 14990 assessed as reduction in microbial growth at 0.06 to 133 ug/ml after 24 hrs by agar well diffusion assay; type: functional, organism-based; summary of the method: as §1
# Bacillus subtilis [8] = assay: Antibacterial activity against Bacillus subtilis ATCC 6633 assessed as reduction in microbial growth at 0.06 to 133 ug/ml after 24 hrs by agar well diffusion assay; type: functional, organism-based; summary of the method: as §1
# Staphylococcus aureus [9] = assay: Antibacterial activity against Staphylococcus aureus ATCC 12600 assessed as reduction in microbial growth at 0.06 to 133 ug/ml after 24 hrs by agar well diffusion assay; type: functional, organism-based; summary of the method: as §1
# Streptococcus mutans [10] = assay: Antibacterial activity against Streptococcus mutans ATCC 25175 assessed as reduction in microbial growth at 0.06 to 133 ug/ml after 24 hrs by agar well diffusion assay; type: functional, organism-based
SMILES,MIC (Streptococcus mutans [1]),MIC (Enterococcus hirae [2]),MIC (Bacillus subtilis [3]),MIC (Staphylococcus aureus [4]),MIC [5],Activity (Enterococcus hirae [6]),Activity [7],Activity (Bacillus subtilis [8]),Activity (Staphylococcus aureus [9]),Activity (Streptococcus mutans [10])
CCCCCCc1c(O)cc(CCCCC)cc1O [RESORSTATIN],4.2 µg/mL,4.2 µg/mL,8.4 µg/mL,4.2 µg/mL,4.2 µg/mL,,,,,
CC1(C)S[C@@H]2[C@H](NC(=O)Cc3ccccc3)C(=O)N2[C@H]1C(=O)O [PENICILLIN G],1.1 µg/mL,,,0.26 µg/mL,0.52 µg/mL,,,,,
CCCCCCCC1=CC(O)(C(=O)CCCCCC)OC1=O (stereo not given),133 µg/mL,66.7 µg/mL,33.4 µg/mL,16.7 µg/mL,33.4 µg/mL,,,,,
CCCCCCC(=O)C1(O)C=C(CCCCC)C(=O)O1 (stereo not given),133 µg/mL,133 µg/mL,66.7 µg/mL,33.4 µg/mL,66.7 µg/mL,,,,,
CCCCCCC1=C(O)C(=O)C(CCCCC)=C(C2=C(CCCCC)C(=O)C(O)=C(CCCCCC)C2=O)C1=O,133 µg/mL,,133 µg/mL,133 µg/mL,,inactive,inactive,,,
CN[C@H](CC(C)C)C(=O)N[C@H]1C(=O)N[C@@H](CC(N)=O)C(=O)N[C@H]2C(=O)N[C@H]3C(=O)N[C@H](C(=O)N[C@H](C(=O)O)c4cc(O)cc(O)c4-c4cc3ccc4O)[C@H](O)c3ccc(c(Cl)c3)Oc3cc2cc(c3O[C@@H]2O[C@H](CO)[C@@H](O)[C@H](O)[C@H]2O[C@H]2C[C@](C)(N)[C@H](O)[C@H](C)O2)Oc2ccc(cc2Cl)[C@H]1O [VANCOMYCIN],,,1.1 µg/mL,,,,,,,
CCCCCCCC1=CC(=O)C(CCCCCC)=C(O)C1=O,133 µg/mL,,,133 µg/mL,,inactive,inactive,inactive,,
CCCCCCC1=C(O)C(=O)C(CCCCC)=C(c2c(CCCCC)cc(O)c(CCCCCC)c2O)C1=O,133 µg/mL,,,,,inactive,inactive,,inactive,
CCCCCCCc1cc(O)c(CCCCCC)c(O)c1,33.4 µg/mL,33.4 µg/mL,66.7 µg/mL,1.1 µg/mL,8.3 µg/mL,,,,,
Oc1ccc2nc3ccccc3nc2c1,,,,,33.4 µg/mL,inactive,,inactive,inactive,inactive
CC1(C)S[C@@H]2[C@H](NC(=O)[C@H](N)c3ccccc3)C(=O)N2[C@H]1C(=O)O [AMPICILLIN],,1.1 µg/mL,,,,,,,,
CCCCCCC1=C(O)C(=O)C(CCCCC)=CC1=O,66.7 µg/mL,133 µg/mL,33.4 µg/mL,,,,inactive,inactive,inactive,
